Laboratory results reported in ChEMBL document CHEMBL1145979, “Synthetic analogues of the bacterial signal (quorum sensing) molecule N-(3-oxododecanoyl)-L-homoserine lactone as immune modulators” (J Med Chem, 2003).

organism: Mus musculus; assay: Inhibition of murine splenocyte proliferation; Not active; type: functional
Outline: (§1)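 Spleens from 8-week-old female BALB/c mice were made into single-cell suspensions and the red cells lysed (Tris/NH4Cl, pH 7.2). Cultured at 100 000 cells per well in complete T-cell medium with ConA 1 μg/mL and doubling-down dilutions of compound from 1 mM to 0.1 μM, 48 h at 37 °C, 5% CO2. Then 0.25 μCi [³H]-thymidine was added for 24 h and uptake counted; IC50 derived.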

SMILES	IC50
CCCCCCCCCC(=O)CC(N)=O	Not Active
O=C(O)CCCCCCCCCCC(=O)CC(=O)N[C@H]1CCOC1=O	Not Active

organism: Mus musculus; assay: Inhibition of murine splenocyte proliferation; type: functional; outline: as §1

SMILES	IC50 [µM]
CCCCCCCCCCC(=O)N[C@H]1CCOC1=O	90
CCCCCCCCCC(=O)CC(=O)NC1CCSC1=O (centres undefined)	150
CCCCCCCCCCCC(=O)N[C@H]1CCOC1=O	52
CCCCCCCCCCCC(=O)CC(=O)N[C@H]1CCOC1=O	6.3
CCCCCCCCCC(=O)CC(=O)N[C@@H](CCO)C(=O)OC	53
COC(=O)CCCCCCCCCC(=O)CC(=O)N[C@H]1CCOC1=O	60
CCCCCCCCCC(=O)N[C@H]1CCOC1=O	33
C=CCCCCCCCCCC(=O)CC(=O)N[C@H]1CCOC1=O	10
CCCCCC(C)CCC(=O)CC(=O)N[C@H]1CCOC1=O (some centres undefined)	5
CCCCCCCCCC(=O)CC(=O)N[C@H]1CCOC1=O	4
C=CCCCCCCCCC(=O)CC(=O)N[C@H]1CCOC1=O	7
O=C(CCCCCCCCCBr)CC(=O)N[C@H]1CCOC1=O	6
CCCCCCCCCCCC(O)CC(=O)N[C@H]1CCOC1=O (some centres undefined)	7
CCCCCCCCC(=O)CC(=O)N[C@H]1CCOC1=O	8.9
CCCCCCCCCCC(=O)CC(=O)N[C@H]1CCOC1=O	4.3
CCCCCC(=O)CC(=O)N[C@H]1CCOC1=O	400
O=C(CCCCCCCCCO)CC(=O)N[C@H]1CCOC1=O	8
CCCCCC/C=C\CCCC(=O)CC(=O)N[C@H]1CCOC1=O	17
CCC/C=C/CCCCCCC(=O)CC(=O)N[C@H]1CCOC1=O	15
CCCCCCCC(=O)CC(=O)N[C@H]1CCOC1=O	21
O=C(CCCCCCCCCCBr)CC(=O)N[C@H]1CCOC1=O	3
CCCCCCCCCC(O)CC(=O)N[C@H]1CCOC1=O (some centres undefined)	12.5
